Results published in ChEMBL document CHEMBL3525963, “Tissue distribution and elimination of [14C]apixaban in rats” (Drug Metab Dispos, 2011).

How the values were obtained:
Details in all cases: in vivo
Adrenal gland [1] = test: Biodistribution in male Sprague-Dawley rat adrenal gland at 5 mg/kg, po administered as single dose measured after 1 hr; type: ADME, organism-based; set-up: dose 5 mg/kg, dosed compound name [14C]-apixaban, route oral
How it was run: (§1)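 [¹⁴C]Apixaban given by oral gavage at 5 mg/kg (100 μCi/kg) in 0.5% Tween 80 in Labrafil (1.0 mg/mL dosing solution) to rats fasted overnight through 4 h post-dose. One rat per time point; carcass frozen in hexane/dry ice. Quantitative whole-body autoradiography used 40 µm sagittal sections and a phosphor imaging plate calibrated with [¹⁴C]glucose standards (0.001–6.5 μCi/g). Read-out in µg eq apixaban/g; LLOQ 0.037 μg eq/g.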

Adrenal gland [2] = test: Biodistribution in female Sprague-Dawley rat adrenal gland at 5 mg/kg, po administered as single dose measured after 72 hrs; type: ADME, organism-based; set-up: dose 5 mg/kg, dosed compound name [14C]-apixaban, route oral
How it was run: (§2)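 Quantitative whole-body autoradiography was run after a single 5 mg/kg (100 μCi/kg) oral gavage to fasted female or pregnant SD rats, one rat per time point. Carcasses were frozen in hexane/dry ice, and 40 µm sagittal sections were dried at −20°C for at least 48 h. Sections were exposed to a phosphor plate alongside [14C]glucose standards (0.001–6.5 µCi/g). Results are µg eq/g, with LLOQ 0.037 µg eq/g.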

Brain [3] = test: Biodistribution in male Sprague-Dawley rat brain at 5 mg/kg, po administered as single dose measured after 1 hr; type: ADME, organism-based; set-up: dose 5 mg/kg, dosed compound name [14C]-apixaban, route oral
Heart [4] = test: Biodistribution in male Sprague-Dawley rat heart at 5 mg/kg, po administered as single dose measured after 1 hr; type: ADME, organism-based; set-up: dose 5 mg/kg, dosed compound name [14C]-apixaban, route oral; how it was run: as §1
Pancreas = test: Biodistribution in male Sprague-Dawley rat pancreas at 5 mg/kg, po administered as single dose measured after 1 hr; type: ADME, organism-based; set-up: dose 5 mg/kg, dosed compound name [14C]-apixaban, route oral
How it was run: (§3)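 [14C]apixaban (1.0 mg/mL, 20 μCi/mL) in 0.5% Tween 80 in Labrafil, given by oral gavage at 100 μCi/kg to male rats (225-252 g) fasted overnight through 4 h post-dose. One rat per time point. Carcasses frozen in hexane/dry ice and cut into 40 µm sagittal sections. QWBA read on phosphor plates against [14C]glucose standards, reported as µg eq/g. LLOQ 0.037 µg eq/g.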

Spleen [5] = test: Biodistribution in male Sprague-Dawley rat spleen at 5 mg/kg, po administered as single dose measured after 1 hr; type: ADME, organism-based; set-up: dose 5 mg/kg, dosed compound name [14C]-apixaban, route oral; how it was run: as §3
Heart [6] = test: Biodistribution in male Sprague-Dawley rat heart at 5 mg/kg, po administered as single dose measured after 4 hrs; type: ADME, organism-based; set-up: dose 5 mg/kg, dosed compound name [14C]-apixaban, route oral; how it was run: as §3
Blood = test: Biodistribution in male Sprague-Dawley rat blood at 5 mg/kg, po administered as single dose measured after 8 hrs; type: ADME, organism-based; set-up: dose 5 mg/kg, dosed compound name [14C]-apixaban, route oral; how it was run: as §1
Muscle tissue [7] = test: Biodistribution in pregnant Sprague-Dawley rat muscle at 5 mg/kg, po administered as single dose measured after 8 hrs; type: ADME, organism-based; set-up: dose 5 mg/kg, dosed compound name [14C]-apixaban, route oral
Rattus norvegicus [8] = test: Biodistribution in pregnant Sprague-Dawley rat pituitary gland at 5 mg/kg, po administered as single dose measured after 1 hr; type: ADME, organism-based; set-up: dose 5 mg/kg, dosed compound name [14C]-apixaban, route oral
Rattus norvegicus [9] = test: Biodistribution in fetal kidney of pregnant Sprague-Dawley rat at 5 mg/kg, po administered as single dose measured after 8 hrs; type: ADME, organism-based; set-up: dose 5 mg/kg, dosed compound name [14C]-apixaban, route oral
How it was run: (§4)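 Fasted pregnant SD rats (n=6, 270-319 g) each received one oral gavage dose of [14C]apixaban, 5 mg/kg (100 μCi/kg), in 0.5% Tween 80/Labrafil. One rat was killed at each of 0.5, 1, 4, 8, 24 and 48 h. Carcasses were frozen in hexane/dry ice, cut into 40 µm sagittal sections, exposed to phosphor plates and quantified against [14C]glucose standards as µg eq/g. LLOQ was 0.037 µg eq/g.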

Adrenal gland [10] = test: Biodistribution in pregnant Sprague-Dawley rat adrenal gland at 5 mg/kg, po administered as single dose measured after 24 hrs; type: ADME, organism-based; set-up: dose 5 mg/kg, dosed compound name [14C]-apixaban, route oral; how it was run: as §4
Spleen [11] = test: Biodistribution in pregnant Sprague-Dawley rat spleen at 5 mg/kg, po administered as single dose measured after 24 hrs; type: ADME, organism-based; set-up: dose 5 mg/kg, dosed compound name [14C]-apixaban, route oral
Rattus norvegicus [12] = test: Biodistribution in pregnant Sprague-Dawley rat placenta at 5 mg/kg, po administered as single dose measured after 24 hrs; type: ADME, organism-based; set-up: dose 5 mg/kg, dosed compound name [14C]-apixaban, route oral
[13] = Drug level in lactating Sprague-Dawley rat milk at 5 mg/kg, po administered as single dose after 0 to 24 hrs; type: ADME, organism-based; set-up: dose 5 mg/kg, dosed compound name [14C]-apixaban, route oral
Harderian gland = test: Biodistribution in pregnant Sprague-Dawley rat harderian gland at 5 mg/kg, po administered as single dose measured after 48 hrs; type: ADME, organism-based; set-up: dose 5 mg/kg, dosed compound name [14C]-apixaban, route oral; how it was run: as §4
Rattus norvegicus [14] = test: Biodistribution in pregnant Sprague-Dawley rat kidney cortex at 5 mg/kg, po administered as single dose measured after 48 hrs; type: ADME, organism-based; set-up: dose 5 mg/kg, dosed compound name [14C]-apixaban, route oral; how it was run: as §4
Muscle tissue [15] = test: Biodistribution in pregnant Sprague-Dawley rat muscle at 5 mg/kg, po administered as single dose measured after 48 hrs; type: ADME, organism-based; set-up: dose 5 mg/kg, dosed compound name [14C]-apixaban, route oral
How it was run: (§5)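 Pregnant SD rats (270-319 g) were fasted overnight and given one oral gavage of 5 mg/kg (100 μCi/kg) in 0.5% Tween 80 in Labrafil. One rat was euthanized per time point (0.5, 1, 4, 8, 24, 48 h) and the carcass frozen. 40 µm sagittal sections were phosphor-imaged against [14C]glucose standards and results reported as µg eq/g; LLOQ 0.037 µg eq/g.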

Thymus = test: Biodistribution in pregnant Sprague-Dawley rat thymus at 5 mg/kg, po administered as single dose measured after 48 hrs; type: ADME, organism-based; set-up: dose 5 mg/kg, dosed compound name [14C]-apixaban, route oral; how it was run: as §5
Rattus norvegicus [16] = test: Biodistribution in female Sprague-Dawley rat salivary gland at 5 mg/kg, po administered as single dose measured after 72 hrs; type: ADME, organism-based; set-up: dose 5 mg/kg, dosed compound name [14C]-apixaban, route oral; how it was run: as §2
Heart [17] = test: Biodistribution in female Sprague-Dawley rat heart at 5 mg/kg, po administered as single dose measured after 4 hrs; type: ADME, organism-based; set-up: dose 5 mg/kg, dosed compound name [14C]-apixaban, route oral; how it was run: as §1
Spleen [18] = test: Biodistribution in female Sprague-Dawley rat spleen at 5 mg/kg, po administered as single dose measured after 1 hr; type: ADME, organism-based; set-up: dose 5 mg/kg, dosed compound name [14C]-apixaban, route oral; how it was run: as §1
Lung = test: Biodistribution in female Sprague-Dawley rat lung at 5 mg/kg, po administered as single dose measured after 1 hr; type: ADME, organism-based; set-up: dose 5 mg/kg, dosed compound name [14C]-apixaban, route oral; how it was run: as §1
Liver = test: Biodistribution in female Sprague-Dawley rat liver at 5 mg/kg, po administered as single dose measured after 1 hr; type: ADME, organism-based; set-up: dose 5 mg/kg, dosed compound name [14C]-apixaban, route oral; how it was run: as §2
Brain [19] = test: Biodistribution in female Sprague-Dawley rat brain at 5 mg/kg, po administered as single dose measured after 1 hr; type: ADME, organism-based; set-up: dose 5 mg/kg, dosed compound name [14C]-apixaban, route oral
How it was run: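 [14C]Apixaban (1.0 mg/mL, 20 μCi/mL in 0.5% Tween 80 in Labrafil) given as a single oral gavage of 5 mg/kg (100 μCi/kg) to fasted female SD rats, one rat per time point. Carcasses were frozen in hexane/dry ice and cut into 40 µm sagittal sections for QWBA against [14C]glucose standards. Brain radioactivity is reported as µg eq/g, with LLOQ 0.037 µg eq/g.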

Rattus norvegicus [20] = test: Biodistribution in fetal brain of pregnant Sprague-Dawley rat at 5 mg/kg, po administered as single dose measured after 0.5 hrs; type: ADME, organism-based; set-up: dose 5 mg/kg, dosed compound name [14C]-apixaban, route oral
How it was run: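 Pregnant SD rats received a single oral gavage of [14C]apixaban at 5 mg/kg (100 μCi/kg; 1.0 mg/mL, 20 μCi/mL in 0.5% Tween 80/Labrafil) after fasting, one dam per time point. Frozen carcasses were cut into 40 µm sagittal sections and read by phosphor-imaging QWBA against [14C]glucose standards. Fetal tissue radioactivity is reported as µg eq/g, with LLOQ 0.037 µg eq/g.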

[21] = Drug excretion in Sprague-Dawley rat feces at 30 mg/kg, po administered as single dose after 0 to 168 hrs
[22] = Drug excretion in Sprague-Dawley rat urine at 30 mg/kg, po administered as single dose after 0 to 168 hrs

## COc1ccc(-n2nc(C(N)=O)c3c2C(=O)N(c2ccc(N4CCCC[14C]4=O)cc2)CC3)cc1
Adrenal gland [1]
  Radiolabel recovery: 1.2 ugequiv/g
Adrenal gland [2]
  Radiolabel recovery: Not detected assumed BLQ
Brain [3]
  Radiolabel recovery: < 0.037 ugequiv/g
Heart [4]
  Radiolabel recovery: 0.7 ugequiv/g
Pancreas
  Radiolabel recovery: 0.62 ugequiv/g
Spleen [5]
  Radiolabel recovery: 0.32 ugequiv/g
Heart [6]
  Radiolabel recovery: 0.45 ugequiv/g
Blood
  Radiolabel recovery: 0.08 ugequiv/g
Muscle tissue [7]
  Radiolabel recovery: 0.05 ugequiv/g
Rattus norvegicus [8]
  Radiolabel recovery: 0.93 ugequiv/g
Rattus norvegicus [9]
  Radiolabel recovery: Not sampled as not visualised in autoradiograph
Adrenal gland [10]
  Radiolabel recovery: Not sampled as not visualised in autoradiograph
Spleen [11]
  Radiolabel recovery: < 0.037 ugequiv/g
Rattus norvegicus [12]
  Radiolabel recovery: < 0.037 ugequiv/g
[13]
  Radiolabel recovery: 4.6 µg/mL
Harderian gland
  Radiolabel recovery: Not detected assumed BLQ
Rattus norvegicus [14]
  Radiolabel recovery: Not detected assumed BLQ
Muscle tissue [15]
  Radiolabel recovery: Not detected assumed BLQ
Thymus
  Radiolabel recovery: Not detected assumed BLQ
Rattus norvegicus [16]
  Radiolabel recovery: Not detected assumed BLQ
Heart [17]
  Radiolabel recovery: 0.51 ugequiv/g
Spleen [18]
  Radiolabel recovery: 0.35 ugequiv/g
Lung
  Radiolabel recovery: 0.883 ugequiv/g
Liver
  Radiolabel recovery: 4.31 ugequiv/g
Brain [19]
  Radiolabel recovery: < 0.037 ugequiv/g
Rattus norvegicus [20]
  Radiolabel recovery: < 0.037 ugequiv/g
[21]
  Radiolabel recovery: 74%
[22]
  Radiolabel recovery: 14%
